7 compounds from ChEMBL document CHEMBL1811853, “Design and evaluation of 3-aminopyrazolopyridinone kinase inhibitors inspired by the natural product indirubin” (Bioorg Med Chem, 2011) can be followed below.

Assay [1] addresses Ribosomal protein S6 kinase alpha-1 (Homo sapiens) (UniProt Q15418). Description: Inhibition of RSK1 at 30 uM by microfluidic mobility shift assay. A digest of the protocol:
(§1)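 Single-concentration screen, singlicate, 30 uM final (diluted from 1 mM DMSO solutions), fluorescently tagged peptide substrate appropriate to each kinase, ATP at apparent Km for each protein. Phosphorylated and unphosphorylated peptides separated electrophoretically; conversion is the phosphorylated peak area over the sum of both peaks. No-inhibitor and no-ATP controls; H89 reference on each plate.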

The nature of assay [2]: Inhibition of PKA at 30 uM by microfluidic mobility shift assay. A digest of the protocol: as §1
For assay [3], the target named is Mitogen-activated protein kinase 3 (Homo sapiens) (UniProt P27361). In words: Inhibition of ERK1 at 30 uM by microfluidic mobility shift assay. A digest of the protocol:
as §1

Assay [4] has as its target Tyrosine-protein kinase Fyn (Homo sapiens, UniProt P06241). In words: Inhibition of FYN at 30 uM by microfluidic mobility shift assay. A digest of the protocol: as §1
Assay [5] concerns the target Mitogen-activated protein kinase 1 (Homo sapiens) (UniProt P28482). In words: Inhibition of ERK2 at 30 uM by microfluidic mobility shift assay. A digest of the protocol:
as §1

Assay [6] has as its target Tyrosine-protein kinase ABL1 (Homo sapiens, UniProt P00519). In words: Inhibition of ABL at 30 uM by microfluidic mobility shift assay. A digest of the protocol: as §1
The target of assay [7] is Insulin receptor (Homo sapiens) (UniProt P06213). In words: Inhibition of INSR at 30 uM by microfluidic mobility shift assay. A digest of the protocol: as §1
Chain of Insulin receptor (Homo sapiens) (P06213 28-758 limits assumed): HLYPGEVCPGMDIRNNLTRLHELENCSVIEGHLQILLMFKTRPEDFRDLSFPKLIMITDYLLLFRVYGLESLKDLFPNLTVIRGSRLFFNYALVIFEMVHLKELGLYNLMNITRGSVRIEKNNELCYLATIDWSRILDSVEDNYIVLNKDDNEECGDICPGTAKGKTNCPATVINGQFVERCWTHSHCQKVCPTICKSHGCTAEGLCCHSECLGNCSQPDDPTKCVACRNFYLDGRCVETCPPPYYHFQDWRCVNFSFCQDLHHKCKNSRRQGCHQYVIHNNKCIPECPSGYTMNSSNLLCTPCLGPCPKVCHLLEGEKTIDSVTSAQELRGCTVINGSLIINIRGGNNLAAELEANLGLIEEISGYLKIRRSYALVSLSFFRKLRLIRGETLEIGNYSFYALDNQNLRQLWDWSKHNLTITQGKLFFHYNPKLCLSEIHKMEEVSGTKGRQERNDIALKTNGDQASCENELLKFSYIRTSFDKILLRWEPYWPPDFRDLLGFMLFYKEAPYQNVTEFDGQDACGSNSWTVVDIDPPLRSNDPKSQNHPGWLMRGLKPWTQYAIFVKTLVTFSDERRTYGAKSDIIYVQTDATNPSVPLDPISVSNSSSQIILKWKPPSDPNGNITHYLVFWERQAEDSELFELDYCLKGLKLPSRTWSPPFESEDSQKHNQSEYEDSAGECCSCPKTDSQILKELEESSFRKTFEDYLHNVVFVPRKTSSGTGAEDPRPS
Chain of Insulin receptor (Homo sapiens) (P06213 763-1382 limits assumed): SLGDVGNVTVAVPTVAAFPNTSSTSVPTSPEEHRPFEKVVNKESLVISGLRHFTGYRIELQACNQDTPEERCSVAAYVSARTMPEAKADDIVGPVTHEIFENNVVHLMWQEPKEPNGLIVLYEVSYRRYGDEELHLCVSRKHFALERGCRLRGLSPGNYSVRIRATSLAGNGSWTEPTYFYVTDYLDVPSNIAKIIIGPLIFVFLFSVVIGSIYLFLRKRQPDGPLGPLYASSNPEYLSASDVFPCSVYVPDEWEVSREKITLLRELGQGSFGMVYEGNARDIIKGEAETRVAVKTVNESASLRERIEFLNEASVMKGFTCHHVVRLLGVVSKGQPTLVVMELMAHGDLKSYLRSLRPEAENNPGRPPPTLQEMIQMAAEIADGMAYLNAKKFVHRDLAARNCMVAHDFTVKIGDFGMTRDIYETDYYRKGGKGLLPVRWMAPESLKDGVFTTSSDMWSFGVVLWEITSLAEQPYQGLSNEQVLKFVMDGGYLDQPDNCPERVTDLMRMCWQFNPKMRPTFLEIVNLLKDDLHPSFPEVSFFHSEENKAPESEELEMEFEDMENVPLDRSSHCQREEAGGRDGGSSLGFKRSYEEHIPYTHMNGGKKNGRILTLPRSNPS
In assay [8] the target is Proto-oncogene tyrosine-protein kinase Src (Homo sapiens, UniProt P12931). Description: Inhibition of SRC at 30 uM by microfluidic mobility shift assay. A digest of the protocol:
as §1

For assay [9], the target named is Glycogen synthase kinase-3 beta (Homo sapiens) (UniProt P49841). Description: Inhibition of GSK3B at 30 uM by microfluidic mobility shift assay. A digest of the protocol:
as §1

Assay [10] addresses Mitogen-activated protein kinase 14 (Homo sapiens, UniProt Q16539). In words: Inhibition of p38alpha at 30 uM by microfluidic mobility shift assay. A digest of the protocol:
as §1

Assay [11] has as its target T1, Serine/threonine-protein kinase Chk1 (Homo sapiens) (UniProt O14757).
T1 sequence (whole entry): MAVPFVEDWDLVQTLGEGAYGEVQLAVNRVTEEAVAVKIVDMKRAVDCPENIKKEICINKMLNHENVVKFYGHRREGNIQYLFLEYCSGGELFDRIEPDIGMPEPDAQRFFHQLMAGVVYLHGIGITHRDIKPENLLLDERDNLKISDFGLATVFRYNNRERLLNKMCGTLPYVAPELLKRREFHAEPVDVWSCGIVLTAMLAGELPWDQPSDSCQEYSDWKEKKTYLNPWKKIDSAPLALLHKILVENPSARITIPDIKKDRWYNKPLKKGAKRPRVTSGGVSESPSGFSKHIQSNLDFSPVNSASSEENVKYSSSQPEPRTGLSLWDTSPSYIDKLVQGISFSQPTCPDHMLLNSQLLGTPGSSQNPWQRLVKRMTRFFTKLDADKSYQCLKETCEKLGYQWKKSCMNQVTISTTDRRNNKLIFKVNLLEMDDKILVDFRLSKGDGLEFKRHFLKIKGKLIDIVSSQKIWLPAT
Description: Inhibition of CHK1 at 30 uM by microfluidic mobility shift assay. A digest of the protocol:
as §1

Assay [12] addresses T2, Serine/threonine-protein kinase D2 (Homo sapiens) (UniProt Q9BZL6).
T2 sequence (whole entry): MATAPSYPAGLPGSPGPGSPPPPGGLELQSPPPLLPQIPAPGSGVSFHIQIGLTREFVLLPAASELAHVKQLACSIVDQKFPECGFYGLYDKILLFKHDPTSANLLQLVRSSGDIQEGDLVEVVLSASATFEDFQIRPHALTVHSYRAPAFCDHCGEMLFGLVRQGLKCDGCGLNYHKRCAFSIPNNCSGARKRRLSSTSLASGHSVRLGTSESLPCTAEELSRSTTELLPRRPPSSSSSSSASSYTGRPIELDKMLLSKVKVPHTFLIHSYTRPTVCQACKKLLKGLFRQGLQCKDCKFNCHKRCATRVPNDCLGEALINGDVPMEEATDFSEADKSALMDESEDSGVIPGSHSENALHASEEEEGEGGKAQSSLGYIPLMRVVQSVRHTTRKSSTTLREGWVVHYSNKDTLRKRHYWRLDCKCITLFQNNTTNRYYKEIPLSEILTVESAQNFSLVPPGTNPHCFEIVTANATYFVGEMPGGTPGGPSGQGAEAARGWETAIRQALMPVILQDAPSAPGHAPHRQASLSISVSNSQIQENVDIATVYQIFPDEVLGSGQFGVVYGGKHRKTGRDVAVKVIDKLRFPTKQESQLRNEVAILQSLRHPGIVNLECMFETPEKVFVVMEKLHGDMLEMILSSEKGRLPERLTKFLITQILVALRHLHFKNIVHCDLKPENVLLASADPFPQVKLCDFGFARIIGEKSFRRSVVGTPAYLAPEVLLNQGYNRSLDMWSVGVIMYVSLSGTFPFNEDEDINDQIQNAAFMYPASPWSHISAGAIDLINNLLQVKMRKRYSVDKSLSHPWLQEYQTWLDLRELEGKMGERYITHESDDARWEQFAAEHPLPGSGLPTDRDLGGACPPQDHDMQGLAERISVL
In words: Inhibition of PKD2 at 30 uM by microfluidic mobility shift assay. A digest of the protocol:
as §1

Assay [13] addresses MAP kinase-activated protein kinase 2 (Homo sapiens, UniProt P49137). Description: Inhibition of MAPKAPK2 at 30 uM by microfluidic mobility shift assay. A digest of the protocol:
as §1

Assay [14] deals with RAC-beta serine/threonine-protein kinase (Homo sapiens) (UniProt P31751). In words: Inhibition of AKT2 at 30 uM by microfluidic mobility shift assay. A digest of the protocol: as §1
Chain of RAC-beta serine/threonine-protein kinase (Homo sapiens) (P31751 whole entry): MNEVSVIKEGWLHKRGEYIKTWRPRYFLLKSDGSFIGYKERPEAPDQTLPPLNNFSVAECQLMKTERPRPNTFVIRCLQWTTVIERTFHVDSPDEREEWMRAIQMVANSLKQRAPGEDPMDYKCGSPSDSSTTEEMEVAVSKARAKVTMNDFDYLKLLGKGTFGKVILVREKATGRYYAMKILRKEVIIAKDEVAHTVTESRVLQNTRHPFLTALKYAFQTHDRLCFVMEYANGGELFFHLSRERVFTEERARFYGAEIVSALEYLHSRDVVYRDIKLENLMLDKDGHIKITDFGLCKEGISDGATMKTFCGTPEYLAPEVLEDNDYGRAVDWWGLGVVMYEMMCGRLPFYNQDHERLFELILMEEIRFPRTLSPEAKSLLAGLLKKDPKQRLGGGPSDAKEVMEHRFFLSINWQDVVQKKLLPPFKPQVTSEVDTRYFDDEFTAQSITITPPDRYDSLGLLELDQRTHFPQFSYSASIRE
In assay [15] the target is RAC-alpha serine/threonine-protein kinase (Homo sapiens) (UniProt P31749). Description: Inhibition of AKT1 at 30 uM by microfluidic mobility shift assay. A digest of the protocol: as §1
Chain of RAC-alpha serine/threonine-protein kinase (Homo sapiens) (P31749 whole entry): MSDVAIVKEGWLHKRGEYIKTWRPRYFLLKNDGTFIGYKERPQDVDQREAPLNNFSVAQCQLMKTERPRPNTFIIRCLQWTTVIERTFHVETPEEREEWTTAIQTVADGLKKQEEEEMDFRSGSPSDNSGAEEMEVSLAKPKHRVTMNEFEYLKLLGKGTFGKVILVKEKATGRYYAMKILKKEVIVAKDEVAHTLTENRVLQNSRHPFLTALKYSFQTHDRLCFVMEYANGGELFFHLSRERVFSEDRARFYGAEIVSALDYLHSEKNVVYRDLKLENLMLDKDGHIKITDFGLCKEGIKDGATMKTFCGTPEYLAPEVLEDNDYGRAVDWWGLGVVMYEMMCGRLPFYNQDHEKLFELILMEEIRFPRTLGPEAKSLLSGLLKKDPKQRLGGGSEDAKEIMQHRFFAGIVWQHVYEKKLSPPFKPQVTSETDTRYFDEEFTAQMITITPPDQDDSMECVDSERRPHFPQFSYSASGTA
Assay [16] deals with Tyrosine-protein kinase Lyn (Homo sapiens, UniProt P07948). In words: Inhibition of LYN at 30 uM by microfluidic mobility shift assay. A digest of the protocol:
as §1

The target in assay [17] is T3, Aurora kinase A (Homo sapiens) (UniProt O14965).
T3 sequence (whole entry): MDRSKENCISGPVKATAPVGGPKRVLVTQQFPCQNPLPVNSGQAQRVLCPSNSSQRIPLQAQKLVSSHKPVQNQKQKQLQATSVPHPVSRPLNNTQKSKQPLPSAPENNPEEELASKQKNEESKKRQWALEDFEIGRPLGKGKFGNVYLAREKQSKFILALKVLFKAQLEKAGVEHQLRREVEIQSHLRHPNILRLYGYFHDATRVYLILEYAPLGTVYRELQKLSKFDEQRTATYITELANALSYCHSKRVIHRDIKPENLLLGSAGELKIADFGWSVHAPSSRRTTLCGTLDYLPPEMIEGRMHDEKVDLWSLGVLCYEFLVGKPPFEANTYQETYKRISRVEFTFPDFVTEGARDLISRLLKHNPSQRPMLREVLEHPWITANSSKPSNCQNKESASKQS
In words: Inhibition of AurA at 30 uM by microfluidic mobility shift assay. A digest of the protocol:
as §1

The target of assay [18] is Tyrosine-protein kinase Lck (Homo sapiens, UniProt P06239). Description: Inhibition of LCK at 30 uM by microfluidic mobility shift assay. A digest of the protocol: as §1

Each structure is given as a SMILES string.

Chain of Tyrosine-protein kinase Lyn (P07948 2-512 limits assumed): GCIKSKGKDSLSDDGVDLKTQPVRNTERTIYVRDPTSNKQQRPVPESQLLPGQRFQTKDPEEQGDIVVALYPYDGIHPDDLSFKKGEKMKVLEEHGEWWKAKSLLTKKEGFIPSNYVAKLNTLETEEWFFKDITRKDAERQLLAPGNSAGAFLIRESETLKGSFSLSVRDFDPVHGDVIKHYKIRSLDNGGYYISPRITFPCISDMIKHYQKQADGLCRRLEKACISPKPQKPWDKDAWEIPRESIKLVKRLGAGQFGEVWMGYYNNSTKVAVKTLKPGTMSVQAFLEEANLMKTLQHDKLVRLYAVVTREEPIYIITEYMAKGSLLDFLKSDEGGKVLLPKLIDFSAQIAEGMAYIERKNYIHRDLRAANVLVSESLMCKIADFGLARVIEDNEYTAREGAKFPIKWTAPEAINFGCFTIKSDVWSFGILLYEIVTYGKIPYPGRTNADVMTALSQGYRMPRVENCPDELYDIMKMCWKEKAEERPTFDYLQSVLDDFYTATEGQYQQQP
Chain of Mitogen-activated protein kinase 1 (Homo sapiens) (P28482 whole entry): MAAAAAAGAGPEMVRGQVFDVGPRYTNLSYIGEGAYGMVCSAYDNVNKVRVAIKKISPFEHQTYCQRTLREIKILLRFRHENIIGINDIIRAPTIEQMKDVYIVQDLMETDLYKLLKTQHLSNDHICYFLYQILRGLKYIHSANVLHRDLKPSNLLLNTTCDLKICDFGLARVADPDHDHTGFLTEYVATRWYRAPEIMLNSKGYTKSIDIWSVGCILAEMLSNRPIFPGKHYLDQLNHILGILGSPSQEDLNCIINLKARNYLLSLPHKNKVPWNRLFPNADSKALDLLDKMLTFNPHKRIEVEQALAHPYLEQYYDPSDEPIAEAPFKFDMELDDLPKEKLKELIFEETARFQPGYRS
Chain of Proto-oncogene tyrosine-protein kinase Src (P12931 2-536 limits assumed): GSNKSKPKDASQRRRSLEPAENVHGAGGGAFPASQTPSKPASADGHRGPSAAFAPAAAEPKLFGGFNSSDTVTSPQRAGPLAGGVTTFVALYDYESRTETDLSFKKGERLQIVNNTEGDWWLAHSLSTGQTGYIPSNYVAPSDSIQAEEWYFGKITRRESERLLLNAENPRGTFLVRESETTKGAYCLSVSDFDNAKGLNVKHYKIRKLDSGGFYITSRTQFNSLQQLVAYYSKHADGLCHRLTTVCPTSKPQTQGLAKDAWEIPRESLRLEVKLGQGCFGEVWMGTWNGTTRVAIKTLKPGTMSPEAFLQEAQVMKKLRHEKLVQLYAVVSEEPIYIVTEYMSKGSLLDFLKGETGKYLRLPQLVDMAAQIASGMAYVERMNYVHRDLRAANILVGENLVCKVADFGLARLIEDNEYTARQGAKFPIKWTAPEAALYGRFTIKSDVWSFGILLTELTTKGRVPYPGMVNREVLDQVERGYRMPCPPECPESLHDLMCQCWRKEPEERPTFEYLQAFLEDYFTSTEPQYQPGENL
Chain of Mitogen-activated protein kinase 3 (Homo sapiens) (P27361 whole entry): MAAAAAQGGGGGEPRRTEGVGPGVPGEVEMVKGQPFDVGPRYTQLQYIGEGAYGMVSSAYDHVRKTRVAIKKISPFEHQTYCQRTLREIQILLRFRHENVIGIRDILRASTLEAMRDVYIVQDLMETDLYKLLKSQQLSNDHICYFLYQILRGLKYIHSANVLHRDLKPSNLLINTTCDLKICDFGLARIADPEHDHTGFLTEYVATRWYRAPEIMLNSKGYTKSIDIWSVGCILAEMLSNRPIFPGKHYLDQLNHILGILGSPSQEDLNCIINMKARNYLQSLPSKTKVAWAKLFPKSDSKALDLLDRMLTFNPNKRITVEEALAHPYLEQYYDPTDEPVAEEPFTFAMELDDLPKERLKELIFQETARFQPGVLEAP
Chain of Glycogen synthase kinase-3 beta (Homo sapiens) (P49841 whole entry, looked up): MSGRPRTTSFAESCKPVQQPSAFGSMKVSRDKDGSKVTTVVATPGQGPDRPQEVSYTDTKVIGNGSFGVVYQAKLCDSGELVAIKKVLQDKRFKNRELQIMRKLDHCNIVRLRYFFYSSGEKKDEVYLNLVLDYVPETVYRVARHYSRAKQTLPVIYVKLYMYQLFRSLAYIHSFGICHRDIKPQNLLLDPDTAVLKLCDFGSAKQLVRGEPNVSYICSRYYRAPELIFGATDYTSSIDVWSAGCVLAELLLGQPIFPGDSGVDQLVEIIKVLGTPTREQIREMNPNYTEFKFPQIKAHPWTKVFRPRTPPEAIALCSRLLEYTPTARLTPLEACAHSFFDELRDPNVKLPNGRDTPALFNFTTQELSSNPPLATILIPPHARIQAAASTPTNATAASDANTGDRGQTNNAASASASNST
Chain of Mitogen-activated protein kinase 14 (Q16539 whole entry): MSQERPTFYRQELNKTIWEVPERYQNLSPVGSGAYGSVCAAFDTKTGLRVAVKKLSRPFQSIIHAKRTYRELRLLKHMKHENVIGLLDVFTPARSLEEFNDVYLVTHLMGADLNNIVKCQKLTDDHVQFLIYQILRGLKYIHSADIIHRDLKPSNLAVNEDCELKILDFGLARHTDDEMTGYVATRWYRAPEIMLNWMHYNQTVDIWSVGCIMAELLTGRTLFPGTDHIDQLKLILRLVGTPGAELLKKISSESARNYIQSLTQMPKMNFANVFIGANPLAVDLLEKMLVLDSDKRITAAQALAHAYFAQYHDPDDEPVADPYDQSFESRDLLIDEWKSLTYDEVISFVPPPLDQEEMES

As for `COCCNc1nc(C)cc2c1c(N)nn2C`, the inhibition (in general, the drop in the measured response relative to a control, in per cent) in [1] was -4%; in assay [2], 19%; in assay [3] it was 5%; in assay [4], -1%; in assay [5], 8%; in assay [6], -8%. Besides, the inhibition amounted to 0% in assay [7]; 2% in assay [8]; 1% in assay [9]; 1% in assay [10]; 7% in assay [11]; 4% in [12]. Further, the inhibition in assay [13] is 6%; in assay [14], -3%; in assay [15] it was 6%; in assay [16], 6%; in assay [17] it was 15%; in assay [18], 1%.
As to `Cc1cc2c(c(N)nn2C)c(N2CC[C@H](O)C2)n1`, the inhibition was -5% in assay [1]; 4% in [2]; 2% in assay [3]; 1% in assay [4]; 2% in assay [5]; -4% in [6]. Further, the inhibition in [7] was -2%; in assay [8] it was 3%; in [9], -6%; in assay [10], 0%; in assay [11], 7%; in [12] it was 8%. Moreover, the inhibition in assay [13] was found to be 2%; in assay [14], 4%; in assay [15] it was 7%; in assay [16], 5%; in [17] it was 0%; in assay [18], 1%.
As to `Nc1n[nH]c2cc(-c3ccccn3)[nH]c(=O)c12`, the inhibition turned out to be 24% in assay [1]; 42% in assay [2]; 11% in [3]; 54% in assay [4]; 12% in assay [5]; 40% in assay [6]. Moreover, the inhibition was 34% in [7]; 63% in assay [8]; 60% in assay [9]; 17% in assay [10]; 29% in assay [11]; 33% in assay [12]. In addition, the inhibition in assay [13] is 41%; in assay [14] it was 8%; in assay [15], 2%; in [16], 49%; in assay [17] it was 38%; in [18] it was 56%.
In the case of `Cc1cc2[nH]nc(N)c2c(=O)[nH]1`, the inhibition in assay [1] stood at 6%; in [2], 57%; in assay [3] it was 4%; in [4] it was 2%; in assay [5], 0%; in assay [6], 12%. Further, the inhibition was -2% in [7]; 14% in [8]; 18% in [9]; -7% in assay [10]; 7% in [11]; -1% in [12]. Besides, the inhibition was 30% in assay [13]; 8% in [14]; -3% in assay [15]; 3% in assay [16]; 23% in [17]; 6% in assay [18].
With `COc1ccccc1-c1cc2nn(-c3ccccc3)c(N)c2c(=O)[nH]1`, the inhibition in [1] stood at 3%; in assay [2], 6%; in assay [3], 21%; in assay [4], 77%; in assay [5], 13%; in [6] it was 86%. For the same compound, the inhibition in [7] is -2%; in assay [8], 87%; in assay [9], 3%; in assay [10], 68%; in assay [11], 3%; in [12] it was 20%. For the same compound, the inhibition in [13] is -1%; in assay [14], 0%; in assay [15] it was 15%; in assay [16], 86%; in assay [17], 7%; in assay [18], 72%.
As for `CC(C)(C)c1cc2nn(-c3ccccc3)c(N)c2c(=O)[nH]1`, the inhibition in [1] came to 5%; in assay [2] it was 1%; in assay [3] it was 21%; in assay [4], 9%; in assay [5], 18%; in [6], 13%. Besides, the inhibition is 4% in assay [7]; 7% in [8]; 31% in [9]; 85% in [10]; 11% in assay [11]; 15% in [12]. The inhibition came to 6% in assay [13]; 3% in assay [14]; 7% in [15]; 8% in assay [16]; 9% in assay [17]; 8% in [18].
`Cn1nc2c3c(nc(-c4ccccc4)cc31)NCC(=O)N2`: the inhibition in [1] came to 0%; in assay [2], 0%; in assay [3] it was 5%; in [4], 12%; in [5] it was 2%; in assay [6], 4%. Moreover, the inhibition in [7] was 2%; in [8], 22%; in assay [9], 14%; in [10], 6%; in assay [11] it was 6%; in assay [12] it was 17%. For the same compound, the inhibition in assay [13] stood at 8%; in [14] it was 1%; in assay [15] it was 10%; in assay [16], 6%; in assay [17], 20%; in [18] it was 6%.
